Measured values: PMC10993231 (RSC Advances, 2024)

Experiment: Stability of radiolabeled peptide in human plasma
Assay type: in vitro ADME
Details: 37 °C, TLC read-out
Procedure, shortened: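 The peptide was dissolved in DMSO and diluted with water, then iodinated with 131I (3 mCi) and chloramine-T in 0.05 mol L−1 PBS, pH 7.4. The mixture was vortexed 2 min at room temperature and the reaction stopped with sodium metabisulfite. The 131I-peptide was incubated with human plasma at 37 °C for up to 72 h to gauge proteolytic degradation.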

Radioactivity remaining after incubation in human plasma (5 h incubation): > 90%
Radioactivity remaining after incubation in human plasma (72 hours incubation): 57.5%
Substance: ^131I-cWIWLYA (head to tail)
